Assay results taken from paper PMC10947042 (Chemmedchem, 2022).

Experiments:
[1] = tested on: Swiss 3T3 cells; test: Receptor-mediated endocytosis assay, Swiss 3T3 cells; type: cell-based
How it was run: (§1)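 Cells grown in DMEM/10 % FCS, then serum‑free DMEM for 16 h. Compound added 30 min (final DMSO ≤1 %), then Tfn‑TxR (final 5.0 μg/mL) or EGF‑TxR (final 1.0 μg/mL) as applicable, 10 min at 37 °C. Surface ligand stripped with ice‑cold acid wash (pH 2.8), 4 % PFA fix, DAPI stain, fluorescence microscopy. Quantified as integrated intensity per cell, % of vehicle control.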

[2] = tested on: B35 cells; test: Receptor-mediated endocytosis assay, B35 cells; type: cell-based
How it was run: as §1

[3] = tested on: HeLa cells; test: Receptor-mediated endocytosis assay, HeLa cells; type: cell-based
How it was run: as §1

[4] = tested on: B104 cells; test: Receptor-mediated endocytosis assay, B104 cells; type: cell-based
How it was run: as §1

[5] = tested on: COS7 cells; test: Receptor-mediated endocytosis assay, COS7 cells; type: cell-based; conditions: at up to 300 μM
How it was run: as §1

[6] = tested on: dynamin I; conditions: read-out: IC50 for dynamin I inhibition; in vitro dynamin I GTPase; cited from earlier work
[7] = tested on: dyn II; conditions: read-out: dyn II IC50; cited from earlier work
[8] = tested on: dynamin I; test: Malachite Green GTPase assay, dynamin I; type: biochemical, sheep; conditions: increasing GTP or phospholipid (PS) concentration, Figure 2
How it was run: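 GTP 0.3 mM, PS liposomes ~4 μg/ml (GTP or PS varied). Compound present; 30 min, 37 °C; EDTA stop; malachite green A650 against phosphate standard. Basal subtracted; Michaelis‑Menten and Lineweaver‑Burk fits.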

[9] = tested on: HER14 cells; test: Receptor-mediated endocytosis assay, HER14 cells; type: cell-based
How it was run: as §1

[10] = Solubility in the buffer solution; type: physicochemical
[11] = tested on: A431 cells; test: Receptor-mediated endocytosis assay, A431 cells; type: cell-based; conditions: 30 μM, data not shown
[12] = Rat blood plasma stability; type: in vitro ADME; conditions: 5 % rat blood plasma, Figure 3E

N#CC(=Cc1ccc(O)c(O)c1)C(=O)NCCCNC(=O)C(C#N)=Cc1ccc(O)c(O)c1 [Compound 2, 2‐Cyano‐N‐{3‐[2‐cyano‐3‐(3,4‐dihydroxyphenyl)acryloylamino]propyl}‐3‐(3,4‐dihydroxyphenyl)acrylamide]
endocytosis block (TxR‐Tfn uptake) ([1]; 100 μM): essentially complete
endocytosis block ([2]; at up to 300 μM): largely ineffective
effect on EGF‐TxR uptake (CME) ([3]; 100 μM): no effect on CME
endocytosis block ([3]; at up to 300 μM): largely ineffective
endocytosis block ([4]; 100 μM, not shown): essentially complete
endocytosis block [5]: largely ineffective
IC50 [6]: 1700 ± 2000 nM
IC50 [7]: 500 nM
mode of dynamin inhibition [8]: non‐GTP and non‐lipid dependent manner
endocytosis block ([9]; 100 μM, not shown): essentially complete

CC(=O)Oc1ccc(C=C(C#N)C(=O)NCCCNC(=O)C(C#N)=Cc2ccc(OC(C)=O)c(OC(C)=O)c2)cc1OC(C)=O [Compound 3, Acetic acid 2‐acetoxy‐5‐(2‐cyano‐2‐{3‐[2‐cyano‐3‐(3,4‐diacetoxyphenyl)acryloylamino]propylcarbamoyl}vinyl)phenyl ester]
solubility in the buffer solution / under physiological conditions [10]: insoluble

CCC(=O)Oc1ccc(C=C(C#N)C(=O)NCCCNC(=O)C(C#N)=Cc2ccc(OC(=O)CC)c(OC(=O)CC)c2)cc1OC(=O)CC [Compound 4, Propionic acid 5‐(2‐{3‐[3‐(3,4‐bis‐propionyloxyphenyl)‐2‐cyanoacryloylamino]propylcarbamoyl}‐2‐cyanovinyl)‐2‐propionyloxyphenyl ester]
transferrin and EGF uptake (where applicable) ([1]; 30 μM, data not shown): inhibited transferrin and EGF uptake
transferrin and EGF uptake (where applicable) ([2]; 30 μM, data not shown): inhibited transferrin and EGF uptake
effect on EGF‐TxR uptake (CME) ([3]; 30 μM): marked reduction in CME
transferrin and EGF uptake (where applicable) ([4]; 30 μM, data not shown): inhibited transferrin and EGF uptake
transferrin and EGF uptake (where applicable) [11]: inhibited transferrin and EGF uptake
time until hydrolysis was complete [12]: ≈ 60 min
transferrin and EGF uptake (where applicable) ([9]; 30 μM, data not shown): inhibited transferrin and EGF uptake

CCCCCC(=O)Oc1ccc(C=C(C#N)C(=O)NCCCNC(=O)C(C#N)=Cc2ccc(OC(=O)CCCCC)c(OC(=O)CCCCC)c2)cc1OC(=O)CCCCC [Compound 8, Hexanoic acid 5‐(2‐{3‐[3‐(3,4‐bis‐hexanoyloxyphenyl)‐2‐cyanoacryloylamino]‐propylcarbamoyl}‐2‐cyanovinyl)‐2‐hexanoyloxyphenyl ester]
solubility in the buffer solution / under physiological conditions [10]: insoluble

CC(C)(C)C(=O)Oc1ccc(C=C(C#N)C(=O)NCCCNC(=O)C(C#N)=Cc2ccc(OC(=O)C(C)(C)C)c(OC(=O)C(C)(C)C)c2)cc1OC(=O)C(C)(C)C [Compound 9, 2,2‐Dimethylpropionic acid 5‐[2‐(3‐{3‐[3,4‐bis‐(2,2‐dimethylpropionyloxy)phenyl]‐2‐cyanoacryloylamino}propylcarbamoyl)‐2‐cyanovinyl]‐2‐(2,2‐dimethylpropionyloxy)phenyl ester]
solubility in the buffer solution / under physiological conditions [10]: insoluble
